Data as given in ChEMBL document CHEMBL4834447, “A gemcitabine-based conjugate with enhanced antitumor efficacy by suppressing HIF-1α expression under hypoxia” (Bioorg Med Chem, 2021).
The source made the active and inactive calls. No cut-off for these calls is given here.

Key:
A2780 [1] = assay: Induction of apoptosis in human A2780 cells assessed as viable cells at 0.5 uM incubated for 72 hrs in hypoxic condition by annexin-V-FITC and PI staining based flow cytometry analysis (reference value: 81.05 %); format: functional; conditions: read-out: Activity
A2780 [2] = assay: Upregulation of p53 in human A2780 cells at 0.1 to 1 uM incubated for 24 hrs in hypoxia condition by Western blot analysis; format: functional, cell-based; conditions: dose 0.1-1 µM
Method in brief: (§1)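 A2780 cells were treated at the indicated concentrations for 24 h under hypoxia. They were lysed in Tris-Cl pH 6.8 buffer with SDS, glycerol, β-mercaptoethanol, PMSF and aprotinin, then centrifuged at 13000 rpm for 20 min at 4 °C. Proteins were resolved by SDS-PAGE and transferred to PVDF. Blots were probed for HIF-1α, p53 and GAPDH, with secondary antibody at 1:2000 for 1 h, and detected by chemiluminescence.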

A2780 [3] = assay: Induction of apoptosis in human A2780 cells assessed as late apoptotic cells at 0.5 uM incubated for 72 hrs by annexin-V-FITC and PI staining based flow cytometry analysis (reference value: 1.71 %); format: functional
A2780 [4] = assay: Induction of apoptosis in human A2780 cells assessed as early apoptotic cells at 0.5 uM incubated for 72 hrs in hypoxic condition by annexin-V-FITC and PI staining based flow cytometry analysis (reference value: 9.74 %); format: functional
A2780 [5] = assay: Antitumor activity against human A2780 cells xenografted in BALB/c mouse assessed as reduction in tumor volume at 125 mg/kg, iv administered for 28 days and measured on day 28 relative to control; format: functional; design: scale not given: the % may be the effect or the level left; conditions: time 28 day
Method in brief: (§2)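 Female BALB/c nude mice, 5 weeks old, were implanted subcutaneously in the right armpit with 10⁷ A2780 cells in 0.1 mL PBS. At 100–150 mm³ (day 19) mice were randomized (5/group) and dosed by tail-vein injection once weekly for 4 weeks. GEM-5 was given in DMF:Tween 80:5% dextrose (10:2:88); vehicle controls received 5% dextrose. Volume was measured by caliper (V = AB²/2) every 3 days. Tumors were weighed after sacrifice, giving the tumor inhibitory rate.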

A2780 [6] = assay: Downregulation of HIF-1alpha in human A2780 cells incubated for 24 hrs in hypoxia condition by Western blot analysis; format: functional, cell-based; conditions: dose 0.1-1 µM; method in brief: as §1
A2780 [7] = assay: Induction of apoptosis in human A2780 cells assessed as early apoptotic cells at 0.5 uM incubated for 72 hrs by annexin-V-FITC and PI staining based flow cytometry analysis (reference value: 5.35 %); format: functional
A2780 [8] = assay: Induction of apoptosis in human A2780 cells assessed as late apoptotic cells at 0.5 uM incubated for 72 hrs in hypoxic condition by annexin-V-FITC and PI staining based flow cytometry analysis (reference value: 6.17 %); format: functional
A2780 [9] = assay: Induction of apoptosis in human A2780 cells assessed as necrotic cells at 0.5 uM incubated for 72 hrs in hypoxic condition by annexin-V-FITC and PI staining based flow cytometry analysis (reference value: 3.04 %); format: functional
A2780 [10] = assay: Cytotoxicity against human A2780 cells assessed as reduction in cell viability incubated for 72 hrs by MTT assay; format: functional, cell-based; conditions: A2780, 72 h
Method in brief: (§3)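 In the MTT assay, logarithmic-phase cells were seeded at about 5 × 10⁴ cells/mL and preincubated 12 h. Cells were then exposed for 72 h at 37 °C under normoxia (20% O₂, 5% CO₂) to seven final concentrations, 1.25–80 μmol/L, diluted from DMSO stock. MTT (5 mg/mL) was added for 4 h, formazan was dissolved in DMSO, and absorbance was read at 570/630 nm. IC50 was calculated by the Bliss method; values are mean ± SD of three independent runs in duplicate.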

A2780 [11] = assay: Induction of cell cycle arrest in human A2780 cells assessed as G1 phase at 0.5 uM incubated for 24 hrs by PI staining based flow cytometry analysis (reference value: 75.23 %)
A549 [12] = assay: Cytotoxicity against human A549 cells assessed as reduction in cell viability incubated for 72 hrs in hypoxic condition by MTT assay; format: functional, cell-based; conditions: A549, 72 h
Method in brief: (§4)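 For the hypoxic MTT assay, cells were seeded at about 5 × 10⁴ cells/mL and preincubated 12 h under hypoxia (1% O₂, 5% CO₂, 94% N₂). They were then treated for 72 h at 37 °C with final concentrations of 1.25–80 μmol/L. MTT was added for 4 h and absorbance read at 570/630 nm. IC50 was obtained by the Bliss method; tests were repeated three times.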

L02 [13] = assay: Cytotoxicity against human L02 cells assessed as reduction in cell viability incubated for 72 hrs by MTT assay; format: cell-based; conditions: L02, 72 h; method in brief: as §3
A2780 [14] = assay: Antitumor activity against human A2780 cells xenografted in BALB/c mouse assessed as reduction in tumor growth at 125 mg/kg, iv administered for 28 days and measured on day 28 relative to control; format: functional; conditions: 672 h, time 28 day, read-out: TGI; method in brief: as §2
A2780 [15] = assay: Induction of cell cycle arrest in human A2780 cells assessed as G2/M phase at 0.5 uM incubated for 24 hrs by PI staining based flow cytometry analysis (reference value: 4.66 %)
A549 [16] = assay: Cytotoxicity against human A549 cells assessed as reduction in cell viability incubated for 72 hrs by MTT assay; format: functional, cell-based; conditions: A549, 72 h; method in brief: as §3
[17] = Toxicity in BALB/c mouse xenografted with human A2780 cells assessed as effect on body weight at 271 mg/kg, iv administered for 28 days and measured on day 28; format: organism-based; conditions: in vivo, 672 h, time 28 day
Method in brief: (§5)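 The A2780 subcutaneous xenograft was set up in female BALB/c nude mice. Weekly i.v. tail-vein dosing ran for 4 weeks, starting at 100–150 mm³ tumor size (5 mice/group), with DMF:Tween 80:5% dextrose (10:2:88) as the formulation and a 5% dextrose vehicle control. Body weight was recorded every three days over 28 days.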

MCF7 [18] = assay: Cytotoxicity against human MCF7 cells assessed as reduction in cell viability incubated for 72 hrs by MTT assay; format: functional, cell-based; conditions: MCF7, 72 h; method in brief: as §3
A2780 [19] = assay: Induction of apoptosis in human A2780 cells assessed as necrotic cells at 0.5 uM incubated for 72 hrs by annexin-V-FITC and PI staining based flow cytometry analysis (reference value: 0.98 %); format: functional
A2780 [20] = assay: Induction of cell cycle arrest in human A2780 cells assessed as G2/M phase at 0.5 uM incubated for 24 hrs in hypoxic condition by PI staining based flow cytometry analysis (reference value: 8.38 %)
A2780 [21] = assay: Induction of cell cycle arrest in human A2780 cells assessed as S phase at 0.5 uM incubated for 24 hrs by PI staining based flow cytometry analysis (reference value: 20.11 %)
A2780 [22] = assay: Cytotoxicity against human A2780 cells assessed as reduction in cell viability incubated for 72 hrs in hypoxic condition by MTT assay; format: functional, cell-based; conditions: A2780, 72 h; method in brief: as §4
MCF7 [23] = assay: Potency index, ratio of IC50 of GEM to IC50 of compound for cytotoxicity against human MCF7 cells assessed as reduction in cell viability incubated for 72 hrs by MTT assay; format: functional
Method in brief: (§6)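 The fold value is the IC50 of gemcitabine divided by the compound's IC50. Both IC50s come from 72 h normoxic MTT assays (1.25–80 μmol/L, Bliss method, three independent runs).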

A2780 [24] = assay: Induction of cell cycle arrest in human A2780 cells assessed as S phase at 0.5 uM incubated for 24 hrs in hypoxic condition by PI staining based flow cytometry analysis (reference value: 34.79 %)
A2780 [25] = assay: Antitumor activity against human A2780 cells xenografted in BALB/c mouse assessed as reduction in tumor volume at 271 mg/kg, iv administered for 28 days and measured on day 28 relative to control; format: functional; design: scale not given: the % may be the effect or the level left; conditions: time 28 day; method in brief: as §2
A2780 [26] = assay: Induction of apoptosis in human A2780 cells assessed as viable cells at 0.5 uM incubated for 72 hrs by annexin-V-FITC and PI staining based flow cytometry analysis (reference value: 91.95 %); format: functional; conditions: read-out: Activity
A2780 [27] = assay: Antitumor activity against human A2780 cells xenografted in BALB/c mouse assessed as reduction in tumor hypoxia at 271 mg/kg, iv administered for 28 days and measured on day 28 by DAPI staining based confocal microscopic analysis; format: functional, organism-based; conditions: time 28.0 day
Method in brief: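 Tumor sections from the weekly i.v.-dosed A2780 xenograft mice were stained for hypoxia with the pimonidazole kit. This used FITC anti-pimonidazole antibody (1:100) plus HRP rabbit anti-FITC secondary (1:100), with DAPI for nuclei. Green hypoxic areas were imaged by confocal microscopy. Three independent experiments were run.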

A2780 [28] = assay: Antitumor activity against human A2780 cells xenografted in BALB/c mouse assessed as reduction in tumor growth at 271 mg/kg, iv administered for 28 days and measured on day 28 relative to control; format: functional; conditions: 672 h, time 28 day, read-out: TGI; method in brief: as §2
L02 [29] = assay: Cytotoxicity against human L02 cells assessed as reduction in cell viability incubated for 72 hrs in hypoxic condition by MTT assay; format: cell-based; conditions: L02, 72 h
A2780 [30] = assay: Potency index, ratio of IC50 of GEM to IC50 of compound for cytotoxicity against human A2780 cells assessed as reduction in cell viability incubated for 72 hrs by MTT assay; format: functional; method in brief: as §6
A2780 [31] = assay: Induction of cell cycle arrest in human A2780 cells assessed as G1 phase at 0.5 uM incubated for 24 hrs in hypoxic condition by PI staining based flow cytometry analysis (reference value: 56.83 %)
A549 [32] = assay: Potency index, ratio of IC50 of GEM to IC50 of compound for cytotoxicity against human A549 cells assessed as reduction in cell viability incubated for 72 hrs by MTT assay; format: functional; method in brief: as §6
[33] = Toxicity in BALB/c mouse xenografted with human A2780 cells assessed as effect on body weight at 125 mg/kg, iv administered for 28 days and measured on day 28; format: organism-based; conditions: in vivo, 672 h, time 28 day; method in brief: as §5
[34] = (§7) Downregulation of HIF-1alpha in human A2780 cells at 1 uM incubated for 24 hrs in hypoxia condition by Western blot analysis relative to control; format: functional; method in brief: as §1
A2780 [35] = assay: as §7; format: functional; method in brief: as §1

SMILES: Nc1ccn([C@@H]2O[C@H](COC(=O)CCC(=O)OCc3ccc(-c4nn(Cc5ccccc5)c5ccccc45)o3)[C@@H](O)C2(F)F)c(=O)n1
- viability at 0.5 µM (A2780 [1]): 18%
- Activity (A2780 [2]): Dose-Dependent Effect
- Activity (A2780 [3]): 48.82%
- Activity (A2780 [4]): 48.48%
- Activity (A2780 [5]): 46.09%
- Activity (A2780 [6]): Dose-Dependent Effect
- Activity (A2780 [7]): 3.85%
- Activity (A2780 [8]): 32.41%
- Activity (A2780 [9]): 1.13%
- IC50 (A2780 [10]): 0.13 µM
- Activity (A2780 [11]): 17.74%
- IC50 (A549 [12]): 3.03 µM
- IC50 (L02 [13]): 4.43 µM
- inhibition in vivo at 125 mg/kg (A2780 [14]): 55.1%
- Activity (A2780 [15]): 19.24%
- IC50 (A549 [16]): 0.37 µM
- Activity [17]: Non-Toxic
- IC50 (MCF7 [18]): 2.6 µM
- Activity (A2780 [19]): 12.08%
- Activity (A2780 [20]): 7.99%
- Activity (A2780 [21]): 63.02%
- IC50 (A2780 [22]): 0.03 µM
- Ratio IC50 (MCF7 [23]): 2.4
- Activity (A2780 [24]): 72.64%
- Activity (A2780 [25]): 36.61%
- viability at 0.5 µM (A2780 [26]): 35.2%
- Activity (A2780 [27]): Active
- inhibition in vivo at 271 mg/kg (A2780 [28]): 64.6%
- IC50 (L02 [29]): 3.04 µM
- Ratio IC50 (A2780 [30]): 9.6
- Activity (A2780 [31]): 19.37%
- Ratio IC50 (A549 [32]): 6.2
- Activity [33]: Non-Toxic

SMILES: OCc1ccc(-c2nn(Cc3ccccc3)c3ccccc23)o1
- Activity (A2780 [2]): inactive
- IC50 (A2780 [10]): > 80 µM
- IC50 (A549 [12]): 25.6 µM
- IC50 (L02 [13]): > 80 µM
- IC50 (A549 [16]): > 80 µM
- IC50 (MCF7 [18]): > 80 µM
- IC50 (A2780 [22]): 20.4 µM
- IC50 (L02 [29]): 26.6 µM
- Activity [34]: 50%

SMILES: Cl.Nc1ccn([C@@H]2O[C@H](CO)[C@@H](O)C2(F)F)c(=O)n1 [GEMCITABINE HYDROCHLORIDE]
- viability at 0.5 µM (A2780 [1]): 53%
- Activity (A2780 [2]): Dose-Dependent Effect
- Activity (A2780 [3]): 34.42%
- Activity (A2780 [4]): 25%
- Activity (A2780 [5]): 29.37%
- Activity (A2780 [7]): 5.02%
- Activity (A2780 [8]): 19.51%
- Activity (A2780 [9]): 2.44%
- IC50 (A2780 [10]): 1.25 µM
- Activity (A2780 [11]): 42.51%
- IC50 (A549 [12]): 14.7 µM
- IC50 (L02 [13]): 11.9 µM
- inhibition in vivo at 125 mg/kg (A2780 [14]): 69.7%
- Activity (A2780 [15]): 5.95%
- IC50 (A549 [16]): 2.31 µM
- IC50 (MCF7 [18]): 6.35 µM
- Activity (A2780 [19]): 8.98%
- Activity (A2780 [20]): 2.7%
- Activity (A2780 [21]): 51.54%
- IC50 (A2780 [22]): 1.38 µM
- Activity (A2780 [24]): 60.08%
- viability at 0.5 µM (A2780 [26]): 51.6%
- IC50 (L02 [29]): 4.51 µM
- Activity (A2780 [31]): 37.21%
- Activity (A2780 [35]): inactive
- Activity [33]: Non-Toxic
